Results on two compounds are retold here after ChEMBL document CHEMBL4219071, “New histone demethylase LSD1 inhibitor selectively targets teratocarcinoma and embryonic carcinoma cells” (Bioorg Med Chem, 2018).

Activity calls are given as the source filed them. The calls are words filed in the database; no cut-off is given here.

Data set [1] relates to HCT-116. The data set is described as follows: Cytotoxicity against human HCT116 cells at 2 uM after 16 to 30 hrs hrs by microscopic analysis. Type of data set: functional, cell-based. The method in brief:
(§1)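 Actively growing (30–50% confluent) cells were given a single 2 μM dose, with DMSO as the vehicle control, for 16 h. They were imaged by microscopy with a 10×10 lens. Triplicate dishes (technical repeats) were trypsinised, diluted and blindly counted on a hemacytometer, averaging the four corner squares to give cells per dish. Treated and control means were compared by two-tailed t-test.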

The test system of data set [2] is PA-1. The data set is described as follows: Cytotoxicity against human PA1 cells at 2 uM after 16 to 30 hrs hrs by microscopic analysis. Type of data set: functional, cell-based. The method in brief: as §1
The test system of data set [3] is F9. The data set is described as follows: Cytotoxicity against mouse F9 cells at 2 uM after 16 to 30 hrs hrs by microscopic analysis. Type of data set: functional, cell-based. The method in brief:
as §1

The target of data set [4] is Lysine-specific histone demethylase 1A (Homo sapiens) (UniProt O60341). The data set is described as follows: Inhibition of LSD1 in human HCT116 cells assessed as increase in H3K4me1 levels at 20 uM after 16 hrs by Western blot analysis. Type of data set: cell-based. The method in brief: (§2)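 Actively growing HCT116 or PA-1 cells were treated with CBB3001 or DMSO vehicle for 16 hours. Total histones were extracted, and mono-, di- and trimethylated H3K4 and total histone H3 were probed by Western blot with specific antibodies and quantified. Treatments were run in technical triplicate.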
(A western blot detects proteins with antibodies after separation by electrophoresis.)

Data set [5] has as its system HCT-116. The data set is described as follows: Effect on H3K4me3 levels in human HCT116 cells at 20 uM after 16 hrs by Western blot analysis. It counts as functional, cell-based. The method in brief:
(§3)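 HCT116 or PA-1 cells exposed 16 h to a range of concentrations. Total histones extracted. Mono-, di- and trimethylated H3K4 and total histone H3 detected by Western blot with specific antibodies and quantified.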

For data set [6], the target named is Lysine-specific histone demethylase 1A (Homo sapiens) (UniProt O60341). The data set is described as follows: Inhibition of LSD1 in human PA1 cells assessed as increase in H3K4me1 levels at 20 uM after 16 hrs by Western blot analysis. It counts as cell-based. The method in brief: as §2
The test system of data set [7] is PA-1. The data set is described as follows: Effect on H3K4me3 levels in human PA1 cells at 20 uM after 16 hrs by Western blot analysis. It counts as functional, cell-based. The method in brief: as §3
Data set [8] addresses Lysine-specific histone demethylase 1A (Homo sapiens) (UniProt O60341). The data set is described as follows: Inhibition of LSD1 in human HCT116 cells assessed as increase in H3K4me2 levels at 20 uM after 16 hrs by Western blot analysis. Type of data set: cell-based. The method in brief: as §2
Data set [9] has the same target. The data set is described as follows: Inhibition of LSD1 in human PA1 cells assessed as increase in H3K4me2 levels at 20 uM after 16 hrs by Western blot analysis. It counts as cell-based. The method in brief:
as §2

In data set [10] the test system is HCT-116. The data set is described as follows: Cytotoxicity against human HCT116 cells assessed as cell growth inhibition at >40 uM after 16 hrs by microscopic analysis. Type of data set: functional, cell-based. The method in brief:
(§4)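 Actively growing HCT116 or PA-1 cells (30–50% confluent), DMSO vehicle control, exposed 16 h over a range of concentrations. Cells imaged by microscope (10×10 lens). Triplicate dishes trypsinized, diluted, spotted blind on a hemacytometer, four corners counted for mean cells per dish. Treated vs control compared by two-tailed t-test. Three independent experiments.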

Data set [11] relates to PA-1. The data set is described as follows: Cytotoxicity against human PA1 cells assessed as cell growth inhibition at 5 to 20 uM after 12 to 16 hrs by microscopic analysis. Type of data set: functional, cell-based. The method in brief: as §4
Data set [12] has as its target Lysine-specific histone demethylase 1A (Homo sapiens) (UniProt O60341). The data set is described as follows: Inhibition of LSD1 in human PA1 cells assessed as downregulation of SOX2 protein expression at 20 to 40 uM after 16 hrs by Western blot analysis. It counts as cell-based. The method in brief:
(§5)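 PA-1 cells in log-phase growth were exposed to CBB3001 for 16 hours and lysed directly in buffer containing 0.5% SDS. Equalized lysates were Western blotted for SOX2, OCT4, LSD1, H3K4me1/2/3 and histone H3 using specific antibodies, with band quantification.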

For data set [13] the target is unchanged. The data set is described as follows: Inhibition of LSD1 in human PA1 cells assessed as downregulation of OCT4 protein expression at 20 uM after 16 hrs by Western blot analysis. Type of data set: cell-based. The method in brief:
as §5

The subject of data set [14] is F9. The data set is described as follows: Growth inhibition of mouse F9 cells at 20 to 40 uM after 30 hrs by microscopic analysis. It counts as functional, cell-based. The method in brief:
(§6)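 F9 or NIH3T3 cells in active growth, exposed 30 h to a range of concentrations with DMSO controls, then imaged by microscope. Triplicate dishes trypsinized and counted blind on a hemacytometer (four corners, mean cells per dish). Control vs treated compared by two-tailed equal-variance t-test.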

Another data set has as its system NIH3T3. The data set is described as follows: Growth inhibition of mouse NIH/3T3 cells at 20 to 40 uM after 30 hrs by microscopic analysis. It counts as cell-based. To be noted: nih3t3, 30 h. The method in brief: as §6
For data set [15], the target named is Lysine-specific histone demethylase 1A (Mus musculus) (UniProt Q6ZQ88). The data set is described as follows: Inhibition of LSD1 in mouse F9 cells assessed as downregulation of SOX2 protein at 20 to 40 uM by Western blot analysis. Type of data set: cell-based. The method in brief: (§7)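 F9 cells exposed 30 h to a range of concentrations, then lysed directly in 0.5% SDS lysis buffer with protein loads equalized. SOX2 and OCT4 detected by Western blot, actin as loading control, bands quantified.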

Data set [16] has the same target. The data set is described as follows: Inhibition of LSD1 in mouse F9 cells assessed as downregulation of OCT4 protein at 20 to 40 uM by Western blot analysis. Type of data set: cell-based. The method in brief:
as §7

For data set [17], the system named is PA-1. The data set is described as follows: Reversible growth inhibitory activity of human PA1 cells at 20 to 40 uM preincubated for 24 hrs followed by 24 hrs recovery by microscopic analysis. It counts as functional, cell-based. The method in brief: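 PA-1 cells in active growth, exposed 24 h to a range of concentrations. Compound removed, cells washed extensively and regrown 24 h in fresh medium without compound. Cells imaged, then triplicate dishes trypsinized and counted blind on a hemacytometer (four corners). Three independent experiments.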

Data set [18] addresses Lysine-specific histone demethylase 1A (Homo sapiens) (UniProt O60341). The data set is described as follows: Inhibition of LSD1 in human PA1 cells assessed as downregulation of SOX2 protein at 10 to 40 uM after 16 hrs by Western blot analysis.
The target is the same in data set [19]. The data set is described as follows: Inhibition of LSD1 in human PA1 cells assessed as downregulation of OCT4 protein at 10 to 40 uM after 16 hrs by Western blot analysis.

With `N[C@H]1CC[C@H](N[C@@H]2C[C@H]2c2ccccc2)CC1`, the result in the data set with HCT-116 [1], in the data set on PA-1 [2] and in the data set on F9 [3] was Active.

With `CC(C)(C)OC(=O)N[C@@H]1C[C@H]1c1ccc(OC(=O)OC(C)(C)C)cc1`, the inhibition entry in data set [4], in data set [6], in data set [8], in data set [9], in [12] and in [13] was “Active” each time. In addition, the inhibition result in data set [15], in data set [16], in [18] and in data set [19] was “Active” in each case. The result in the data set on HCT-116 [5] and with PA-1 [7] was inactive. Also, the “growth inhibition (GI)” value with HCT-116 [10] and in the data set with PA-1 [17] was “inactive” in each case. Also, the “growth inhibition (GI)” value in the data set with PA-1 [11] and in the data set on F9 [14] was “Active” throughout. The “growth inhibition (GI)” value with NIH3T3 was “Non-Toxic”.
